The source made the active and inactive calls. The calls are words filed in the database; no cut-off is given here.
Experiments:
Aurora kinase C [1] = target: T1, Aurora kinase C (Homo sapiens, UniProt Q9UQB9); assay: Competitive inhibition of Aurora C ATP binding site
T1 sequence (Q9UQB9 whole entry): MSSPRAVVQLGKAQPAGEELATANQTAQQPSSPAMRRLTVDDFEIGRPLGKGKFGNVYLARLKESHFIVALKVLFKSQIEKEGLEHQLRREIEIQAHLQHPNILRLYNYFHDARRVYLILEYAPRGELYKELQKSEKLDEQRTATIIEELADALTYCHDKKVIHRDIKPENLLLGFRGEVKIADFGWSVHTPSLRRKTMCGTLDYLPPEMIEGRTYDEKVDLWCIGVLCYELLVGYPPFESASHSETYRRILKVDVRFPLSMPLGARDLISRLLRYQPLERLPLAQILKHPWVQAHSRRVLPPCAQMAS

[2] = target: T2, Aurora kinase C (Homo sapiens) (UniProt Q9UQB9); assay: Inhibition of human Aurora C assessed as dissociation half life by rapid dilution method
T2 sequence (whole entry): T1 sequence (Q9UQB9 whole entry)

Aurora kinase C [3] = target: T1, Aurora kinase C; assay: Competitive inhibition of human Aurora C ATP binding site
Cytochrome P450 1A2 = target: T3, Cytochrome P450 1A2 (Homo sapiens, UniProt P05177); assay: Inhibition of CYP1A2 in human liver microsomes using phenacetin as substrate; type: ADME, Microsome
T3 sequence (P05177 whole entry): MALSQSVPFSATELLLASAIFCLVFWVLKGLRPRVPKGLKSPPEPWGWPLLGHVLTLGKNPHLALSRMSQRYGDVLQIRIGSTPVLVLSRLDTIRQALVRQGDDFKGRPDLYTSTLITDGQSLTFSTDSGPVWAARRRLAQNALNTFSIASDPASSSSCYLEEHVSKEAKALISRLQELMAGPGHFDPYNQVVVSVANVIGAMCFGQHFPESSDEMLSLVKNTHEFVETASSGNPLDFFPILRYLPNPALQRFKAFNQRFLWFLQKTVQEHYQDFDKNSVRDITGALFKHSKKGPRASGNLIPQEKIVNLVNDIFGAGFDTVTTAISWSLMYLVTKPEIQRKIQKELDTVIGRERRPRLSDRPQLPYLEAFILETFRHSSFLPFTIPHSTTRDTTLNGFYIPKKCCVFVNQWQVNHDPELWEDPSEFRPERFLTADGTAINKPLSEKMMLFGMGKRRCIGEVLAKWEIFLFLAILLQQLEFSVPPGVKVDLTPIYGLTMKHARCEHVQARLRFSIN
How it was run: (§1)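 Human liver microsome incubations with a selective probe substrate for each CYP isozyme. Product formation was read by LC/MS/MS. Activity with compound was normalized to activity without compound and expressed as percent of control activity.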

Cytochrome P450 2C9 [4] = target: T4, Cytochrome P450 2C9 (Homo sapiens, UniProt P11712); assay: Inhibition of CYP2C9 in human liver microsomes using diclofenac as substrate; type: ADME, Microsome; how it was run: as §1
T4 sequence (P11712 whole entry): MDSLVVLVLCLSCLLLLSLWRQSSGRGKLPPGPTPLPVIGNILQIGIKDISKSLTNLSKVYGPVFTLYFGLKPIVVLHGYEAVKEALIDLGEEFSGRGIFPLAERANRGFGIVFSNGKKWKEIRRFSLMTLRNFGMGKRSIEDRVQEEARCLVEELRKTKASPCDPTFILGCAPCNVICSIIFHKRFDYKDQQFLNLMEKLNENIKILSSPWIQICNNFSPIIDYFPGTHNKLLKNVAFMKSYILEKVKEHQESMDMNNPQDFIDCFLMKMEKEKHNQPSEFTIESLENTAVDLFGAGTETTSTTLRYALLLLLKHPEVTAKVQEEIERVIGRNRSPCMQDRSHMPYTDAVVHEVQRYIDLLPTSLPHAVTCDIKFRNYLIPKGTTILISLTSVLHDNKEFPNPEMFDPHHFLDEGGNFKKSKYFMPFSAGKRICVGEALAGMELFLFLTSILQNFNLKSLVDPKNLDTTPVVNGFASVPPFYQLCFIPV

Cytochrome P450 2C19 = Cytochrome P450 2C19 (Homo sapiens, UniProt P33261); assay: Inhibition of CYP2C19 in human liver microsomes using S-mephenytoin as substrate; type: ADME, Microsome
Sequence of Cytochrome P450 2C19 (P33261 whole entry): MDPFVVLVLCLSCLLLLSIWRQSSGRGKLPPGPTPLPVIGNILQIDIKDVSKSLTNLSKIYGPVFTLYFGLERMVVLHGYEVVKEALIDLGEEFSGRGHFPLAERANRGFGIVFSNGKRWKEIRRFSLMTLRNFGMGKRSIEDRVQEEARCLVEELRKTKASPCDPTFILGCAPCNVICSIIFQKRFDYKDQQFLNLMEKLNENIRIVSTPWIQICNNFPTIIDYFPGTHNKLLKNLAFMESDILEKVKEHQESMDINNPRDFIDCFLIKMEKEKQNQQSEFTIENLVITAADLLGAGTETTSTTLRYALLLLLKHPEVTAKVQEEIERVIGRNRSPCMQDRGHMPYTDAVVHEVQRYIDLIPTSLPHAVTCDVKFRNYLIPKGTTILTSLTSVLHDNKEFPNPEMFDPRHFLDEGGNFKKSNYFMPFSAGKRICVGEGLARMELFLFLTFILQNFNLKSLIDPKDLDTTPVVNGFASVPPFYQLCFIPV
How it was run: (§2)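 Human liver microsomes were incubated with a selective probe substrate for each CYP isozyme across a compound concentration series. Product formation was monitored by LC/MS/MS. Activity was normalized to the no-compound control, expressed as percent of control activity, and used to generate an IC50.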

Cytochrome P450 2D6 [5] = target: T5, Cytochrome P450 2D6 (Homo sapiens, UniProt P10635); assay: Inhibition of CYP2D6 in human liver microsomes using bufuralol as substrate; type: ADME, Microsome; how it was run: as §2
T5 sequence (P10635 whole entry): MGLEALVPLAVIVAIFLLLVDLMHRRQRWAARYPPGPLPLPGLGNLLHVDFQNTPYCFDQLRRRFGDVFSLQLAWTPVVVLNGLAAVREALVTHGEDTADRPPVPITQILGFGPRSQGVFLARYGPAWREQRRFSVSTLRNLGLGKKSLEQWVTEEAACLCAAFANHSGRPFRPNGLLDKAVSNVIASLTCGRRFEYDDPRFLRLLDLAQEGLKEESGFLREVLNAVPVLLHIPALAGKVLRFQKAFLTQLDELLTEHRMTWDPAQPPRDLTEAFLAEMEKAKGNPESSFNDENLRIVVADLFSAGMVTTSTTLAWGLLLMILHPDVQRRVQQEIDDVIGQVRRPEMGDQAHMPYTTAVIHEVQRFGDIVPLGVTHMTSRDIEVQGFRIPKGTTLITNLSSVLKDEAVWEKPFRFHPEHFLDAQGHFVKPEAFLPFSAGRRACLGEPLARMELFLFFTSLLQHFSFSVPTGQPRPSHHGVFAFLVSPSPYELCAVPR

Cytochrome P450 3A4 = Cytochrome P450 3A4 (Homo sapiens, UniProt P08684); assay: Inhibition of CYP3A4 in human liver microsomes using midazolam as substrate; type: ADME, Microsome; how it was run: as §2
Sequence of Cytochrome P450 3A4 (P08684 whole entry): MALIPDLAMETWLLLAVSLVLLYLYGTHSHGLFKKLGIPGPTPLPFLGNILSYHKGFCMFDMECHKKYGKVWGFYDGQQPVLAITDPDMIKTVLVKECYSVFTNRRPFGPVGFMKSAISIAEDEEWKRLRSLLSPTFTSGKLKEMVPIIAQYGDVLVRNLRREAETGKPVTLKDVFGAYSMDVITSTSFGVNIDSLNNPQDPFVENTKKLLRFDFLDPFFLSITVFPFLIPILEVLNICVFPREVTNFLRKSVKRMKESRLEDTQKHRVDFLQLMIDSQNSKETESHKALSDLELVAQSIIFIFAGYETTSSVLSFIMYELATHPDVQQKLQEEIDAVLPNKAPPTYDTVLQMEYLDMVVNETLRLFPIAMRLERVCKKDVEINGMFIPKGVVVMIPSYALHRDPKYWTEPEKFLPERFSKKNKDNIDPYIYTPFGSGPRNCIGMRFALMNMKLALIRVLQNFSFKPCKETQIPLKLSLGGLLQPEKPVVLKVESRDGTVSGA

[6] = Blood clearance in mouse at 2 mg/kg, iv administered as single dose; type: ADME, organism-based; parameters: dose 2 mg/kg, route intravenous; details: whole blood
How it was run: (§3)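 Conscious mice received a single intravenous dose. Blood clearance, dose-normalized AUC(0-∞) and steady-state volume of distribution were derived from the profile.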

Mus musculus [7] = assay: Dose normalized AUC (0 to infinity) in mouse at 2 mg/kg, iv administered as single dose; type: ADME, organism-based; parameters: time infinity, dose 2 mg/kg, route intravenous; details: in vivo; how it was run: as §3
[8] = Volume of distribution at steady state in mouse at 2 mg/kg, iv administered as single dose; type: ADME, organism-based; parameters: dose 2 mg/kg, route intravenous; details: in vivo, read-out: Vdss; how it was run: as §3
[9] = Mean residence time in mouse at 2 mg/kg, iv administered as single dose; type: ADME, organism-based; parameters: dose 2 mg/kg, route intravenous; details: in vivo
[10] = Solubility at pH 4; type: physicochemical; details: buffer
Mus musculus [11] = assay: Inhibition of histone H3 phosphorylation in ip dosed mouse xenografted with human COLO205 cells after 30 hrs; type: functional, organism-based; details: COLO 205
How it was run: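 Mice bearing advanced Colo205 tumors were treated intraperitoneally at several doses. Tumor phospho-histone H3 (Ser10) was measured by ELISA 30 h post dose and expressed as percent inhibition relative to control.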

HL-60 [12] = assay: Antitumor activity against human HL60 cells xenografted in nude mouse assessed as complete tumor regression at 75 mg/kg, ip QD for 5 days and for 2 cycles; type: functional, organism-based; parameters: dose 75 mg/kg
How it was run: (§4)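 Subcutaneous HL-60 xenografts in nude mice. Dosing was intraperitoneal, once daily for five days, repeated for two cycles (qdx5 ×2), at 75 or 100 mg kg-1. Untreated mice served as controls. Tumors were followed for regression and for regrowth up to 51 days after the last dose.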

HL-60 [13] = assay: Antitumor activity against human HL60 cells xenografted in nude mouse assessed as complete tumor regression at 100 mg/kg, ip QD for 5 days and for 2 cycles; type: functional, organism-based; parameters: dose 100 mg/kg; how it was run: as §4
HL-60 [14] = assay: Antitumor activity against human HL60 cells xenografted in nude mouse assessed as complete suppression of tumor regrowth at 100 mg/kg, ip QD for 5 days and for 2 cycles measured on day 51 post last dose; type: functional, organism-based; parameters: dose 100 mg/kg; how it was run: as §4
Aurora kinase B [15] = target: T6, Aurora kinase B (Homo sapiens, UniProt Q96GD4); assay: Inhibition of human Aurora B by in vitro inhibition assay
T6 sequence (Q96GD4 whole entry): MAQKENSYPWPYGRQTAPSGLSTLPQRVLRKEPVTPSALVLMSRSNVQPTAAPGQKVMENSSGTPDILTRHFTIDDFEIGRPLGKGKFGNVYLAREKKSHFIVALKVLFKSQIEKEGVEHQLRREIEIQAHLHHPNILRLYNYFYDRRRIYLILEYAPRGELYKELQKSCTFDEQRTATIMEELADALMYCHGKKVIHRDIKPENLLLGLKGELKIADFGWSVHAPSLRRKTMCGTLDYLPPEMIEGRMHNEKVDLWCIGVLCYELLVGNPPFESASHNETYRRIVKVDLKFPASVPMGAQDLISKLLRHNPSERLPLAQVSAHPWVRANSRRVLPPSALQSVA

[16] = Permeability by PAMPA; type: ADME; details: read-out: permeability
Aurora kinase A = target: T7, Aurora kinase A (Homo sapiens, UniProt O14965); assay: Inhibition of human Aurora A
T7 sequence (O14965 whole entry): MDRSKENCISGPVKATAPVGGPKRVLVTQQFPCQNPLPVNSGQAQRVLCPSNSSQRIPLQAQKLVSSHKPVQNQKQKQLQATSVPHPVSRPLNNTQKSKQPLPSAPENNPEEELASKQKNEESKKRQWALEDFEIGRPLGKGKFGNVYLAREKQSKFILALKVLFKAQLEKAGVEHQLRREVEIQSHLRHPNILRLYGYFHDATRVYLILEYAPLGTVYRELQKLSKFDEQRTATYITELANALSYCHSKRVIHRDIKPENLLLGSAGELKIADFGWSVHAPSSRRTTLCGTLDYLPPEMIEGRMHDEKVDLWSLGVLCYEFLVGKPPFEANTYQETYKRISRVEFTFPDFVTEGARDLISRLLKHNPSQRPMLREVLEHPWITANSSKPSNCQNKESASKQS

A549 = assay: Antiproliferative activity against human A549 cells after 6 to 7 days by celltiter-glo luminescence assay in absence of 70% human serum albumin; type: functional, cell-based
[17] = target: Hepatocyte growth factor receptor (Homo sapiens, UniProt P08581); assay: Inhibition of MET
Sequence of Hepatocyte growth factor receptor (P08581 whole entry): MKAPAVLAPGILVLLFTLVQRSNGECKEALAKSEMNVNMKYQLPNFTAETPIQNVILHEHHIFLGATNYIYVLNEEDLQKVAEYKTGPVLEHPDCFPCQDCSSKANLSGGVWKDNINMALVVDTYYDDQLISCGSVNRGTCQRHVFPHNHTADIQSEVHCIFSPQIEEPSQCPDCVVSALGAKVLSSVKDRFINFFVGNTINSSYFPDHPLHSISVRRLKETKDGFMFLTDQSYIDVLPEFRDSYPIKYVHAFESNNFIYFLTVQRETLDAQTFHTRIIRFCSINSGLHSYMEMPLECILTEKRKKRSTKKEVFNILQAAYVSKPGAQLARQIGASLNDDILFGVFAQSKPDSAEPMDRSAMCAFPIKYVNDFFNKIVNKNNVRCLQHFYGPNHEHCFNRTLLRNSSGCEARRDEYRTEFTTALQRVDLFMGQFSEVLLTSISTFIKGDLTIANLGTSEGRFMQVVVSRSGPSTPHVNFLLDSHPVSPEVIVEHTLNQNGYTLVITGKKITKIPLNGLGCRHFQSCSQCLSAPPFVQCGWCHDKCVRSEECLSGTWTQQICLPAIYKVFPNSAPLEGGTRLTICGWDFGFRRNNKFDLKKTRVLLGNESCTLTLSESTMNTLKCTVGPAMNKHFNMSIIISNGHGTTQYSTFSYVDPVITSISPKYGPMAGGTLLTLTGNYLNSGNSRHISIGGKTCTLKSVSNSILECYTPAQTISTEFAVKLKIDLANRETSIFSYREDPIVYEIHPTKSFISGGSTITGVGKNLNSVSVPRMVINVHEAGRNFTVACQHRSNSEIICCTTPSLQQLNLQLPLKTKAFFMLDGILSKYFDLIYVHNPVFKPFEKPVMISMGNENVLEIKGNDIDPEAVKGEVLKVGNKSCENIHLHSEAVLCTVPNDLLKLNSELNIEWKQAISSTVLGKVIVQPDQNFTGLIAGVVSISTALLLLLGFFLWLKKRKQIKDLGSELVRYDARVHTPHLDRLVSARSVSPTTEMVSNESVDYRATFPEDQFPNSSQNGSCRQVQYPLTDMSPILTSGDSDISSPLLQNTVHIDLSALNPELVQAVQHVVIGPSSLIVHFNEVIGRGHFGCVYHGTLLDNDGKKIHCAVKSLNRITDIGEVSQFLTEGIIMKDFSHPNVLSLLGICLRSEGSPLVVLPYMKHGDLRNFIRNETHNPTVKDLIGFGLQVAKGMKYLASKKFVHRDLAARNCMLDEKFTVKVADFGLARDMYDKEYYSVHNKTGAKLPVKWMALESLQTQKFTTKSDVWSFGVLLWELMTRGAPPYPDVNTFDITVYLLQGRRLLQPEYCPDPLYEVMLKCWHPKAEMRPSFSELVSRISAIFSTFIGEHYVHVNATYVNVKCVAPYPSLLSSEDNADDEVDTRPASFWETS

[18] = target: Insulin-like growth factor 1 receptor (Homo sapiens, UniProt P08069); assay: Inhibition of IGF1R
Sequence of Insulin-like growth factor 1 receptor (P08069 31-736 limits assumed): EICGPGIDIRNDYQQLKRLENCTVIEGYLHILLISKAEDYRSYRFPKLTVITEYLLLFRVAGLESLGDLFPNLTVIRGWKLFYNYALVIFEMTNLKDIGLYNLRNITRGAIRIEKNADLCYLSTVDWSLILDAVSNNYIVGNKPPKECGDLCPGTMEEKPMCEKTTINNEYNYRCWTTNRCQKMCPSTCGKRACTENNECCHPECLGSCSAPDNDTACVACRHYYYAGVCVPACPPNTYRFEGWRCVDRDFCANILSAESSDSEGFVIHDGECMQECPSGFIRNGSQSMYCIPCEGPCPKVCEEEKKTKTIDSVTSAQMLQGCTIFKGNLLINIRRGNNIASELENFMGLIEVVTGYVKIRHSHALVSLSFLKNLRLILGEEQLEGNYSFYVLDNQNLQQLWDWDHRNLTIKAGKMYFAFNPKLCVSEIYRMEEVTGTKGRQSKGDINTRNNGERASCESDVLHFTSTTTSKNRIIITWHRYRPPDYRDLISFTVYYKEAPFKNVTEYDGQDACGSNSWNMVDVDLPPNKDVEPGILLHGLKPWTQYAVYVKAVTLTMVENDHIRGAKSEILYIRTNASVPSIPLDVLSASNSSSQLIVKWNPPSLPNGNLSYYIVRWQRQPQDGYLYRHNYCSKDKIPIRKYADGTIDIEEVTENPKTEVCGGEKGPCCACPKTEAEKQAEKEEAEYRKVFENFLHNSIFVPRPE
Sequence of Insulin-like growth factor 1 receptor (P08069 741-1367 limits assumed): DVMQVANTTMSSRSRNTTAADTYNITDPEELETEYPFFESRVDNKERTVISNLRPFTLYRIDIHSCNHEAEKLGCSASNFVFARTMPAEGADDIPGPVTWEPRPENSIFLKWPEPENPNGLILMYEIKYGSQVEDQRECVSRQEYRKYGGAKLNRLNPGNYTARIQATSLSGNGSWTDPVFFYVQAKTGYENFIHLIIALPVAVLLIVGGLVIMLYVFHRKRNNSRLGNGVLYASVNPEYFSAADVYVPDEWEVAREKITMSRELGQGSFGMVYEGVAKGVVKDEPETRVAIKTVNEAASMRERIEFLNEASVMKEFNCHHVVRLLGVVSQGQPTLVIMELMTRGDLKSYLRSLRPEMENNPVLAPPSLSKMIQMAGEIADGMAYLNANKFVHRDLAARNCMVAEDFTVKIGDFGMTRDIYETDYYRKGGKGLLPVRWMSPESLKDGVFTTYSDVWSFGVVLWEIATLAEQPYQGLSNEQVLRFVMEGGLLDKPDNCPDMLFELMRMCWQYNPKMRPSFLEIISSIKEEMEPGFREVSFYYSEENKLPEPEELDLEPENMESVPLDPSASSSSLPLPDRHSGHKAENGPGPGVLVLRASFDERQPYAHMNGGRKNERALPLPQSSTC
How it was run: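 Part of a 328 human protein and lipid kinase selectivity panel run as in vitro activity or binding assays.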

Aurora kinase B [19] = target: T6, Aurora kinase B; assay: Inhibition of human Aurora B assessed as residence time by rapid dilution method
[20] = Plasma clearance in iv dosed rat; type: ADME, organism-based
[21] = Half life in iv dosed rat; type: ADME, organism-based; details: in vivo
[22] = Volume of distribution at steady state in iv dosed rat; type: ADME, organism-based; details: in vivo, read-out: Vdss
Cytochrome P450 2C9 [23] = target: T4, Cytochrome P450 2C9; assay: Inhibition of CYP2C9; type: ADME
Cytochrome P450 2D6 [24] = target: T5, Cytochrome P450 2D6; assay: Inhibition of CYP2D6; type: ADME
How it was run: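 Human liver microsomes incubated with a selective probe substrate for each CYP isozyme, with and without test compound. Metabolite formation quantified by LC/MS/MS. Activity with compound normalized to activity without compound and expressed as percent of control. IC50 derived from the concentration response.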

Compound CCn1cc(-c2ccnc3[nH]c(-c4cccc(CN(C)C)c4)cc23)c(-c2ccc(NC(=O)N(C)C)cc2)n1 [GSK-1070916] has an IC50 (Aurora kinase C [1]) of 6.5 nM, a Ki (Aurora kinase C [1]) of 1.5 nM and an Activity [2] of 270 min. For the same compound, the Ki (Aurora kinase C [3]) was 1.5 nM, the IC50 (Cytochrome P450 1A2) was > 33000 nM and the IC50 (Cytochrome P450 2C9 [4]) was 38000 nM. For the same compound, the IC50 (Cytochrome P450 2C19) was 81000 nM, the IC50 (Cytochrome P450 2D6 [5]) was 12000 nM and the “inhibition (INH)” value (Cytochrome P450 3A4) was “Not Active”. For the same compound, the clearance [6] was 49.4 mL/min/kg, the AUC (Mus musculus [7]) was 345 ng·h/mL/mg/kg and the Vd [8] was 0.8 L/kg. The MRT [9] was 18 min, the solubility [10] was > 10000 µg/mL and the inhibition (Mus musculus [11]) was “Dose-dependent effect”. The inhibition (HL-60 [12]) was “Active”, the inhibition (HL-60 [13]) was “Active” and the inhibition (HL-60 [14]) was “Active”. For the same compound, the IC50 (Aurora kinase B [15]) was 5 nM.
Compound CCn1cc(-c2ccnc3[nH]ccc23)c(-c2ccc(NC(=O)Nc3ccccc3)cc2)n1 has a Papp [16] of 17 ×10⁻⁶ cm/s, an IC50 (Aurora kinase A) of 631 nM and an EC50 (A549) of 79 nM. It also gave an IC50 [17] of 316 nM, an IC50 [18] of 158 nM and a TIME (Aurora kinase B [19]) of 0.128 h. It also gave a clearance [20] of 128 mL/min/kg, a half-life [21] of 12 min and a Vd [22] of 1.7 L/kg. For the same compound, the IC50 (Cytochrome P450 2C9 [23]) was < 100 nM and the IC50 (Cytochrome P450 2D6 [24]) was < 100 nM.
